Measurements: ChEMBL document CHEMBL4842369, “Synthesis, structure-activity relationship and antiviral activity of indole-containing inhibitors of Flavivirus NS2B-NS3 protease” (Eur J Med Chem, 2021)

What was measured:
Nonstructural protein 3 = Nonstructural protein 3 (Zika virus, UniProt A0A024AXB9); experiment: Inhibition of Zika virus recombinant NS2B (47 to 95 residues)/NS3 (1 to 177 residues) protease expressed in Escherichia coli BL21 using Bz-Nle-Lys-Lys-Arg-AMC as substrate preincubated for 10 mins by fluorescence-based biochemical assay
Nonstructural protein 3, sequence (A0A024AXB9 whole entry, the tested form may be a part): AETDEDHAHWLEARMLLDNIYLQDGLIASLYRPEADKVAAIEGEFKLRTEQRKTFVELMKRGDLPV
Method in brief: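 ZIKV NS2B-NS3 protease at 1 nM, with 10 µM Bz-Nle-Lys-Lys-Arg-AMC in 20 mM HEPES pH 7.3 containing 0.05% Triton X-100. Compound at increasing concentrations in triplicate, pre-incubated with enzyme 10 min before substrate. Fluorescence (Ex 360/Em 460 nm) read every 30 s. IC50 from dose-response curve fit, 3 independent experiments, standard deviation.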

Genome polyprotein [1] = biological target: Genome polyprotein (dengue virus type 2, UniProt P29990); experiment: Inhibition of Dengue virus 2 NS2B (50 to 95 residues)/NS3 (1 to 182 residues) protease expressed in Escherichia coli BL21 using Bz-Nle-Lys-Lys-Arg-AMC as substrate preincubated for 10 mins by fluorescence-based biochemical assay
Genome polyprotein (dengue virus type 2, UniProt P29990), sequence (P29990 1346-1475 limits assumed): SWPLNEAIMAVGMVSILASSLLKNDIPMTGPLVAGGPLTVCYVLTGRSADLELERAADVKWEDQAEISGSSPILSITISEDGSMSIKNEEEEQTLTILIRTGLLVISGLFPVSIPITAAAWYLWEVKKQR
Genome polyprotein (dengue virus type 2, UniProt P29990), sequence (P29990 1476-2093 limits assumed): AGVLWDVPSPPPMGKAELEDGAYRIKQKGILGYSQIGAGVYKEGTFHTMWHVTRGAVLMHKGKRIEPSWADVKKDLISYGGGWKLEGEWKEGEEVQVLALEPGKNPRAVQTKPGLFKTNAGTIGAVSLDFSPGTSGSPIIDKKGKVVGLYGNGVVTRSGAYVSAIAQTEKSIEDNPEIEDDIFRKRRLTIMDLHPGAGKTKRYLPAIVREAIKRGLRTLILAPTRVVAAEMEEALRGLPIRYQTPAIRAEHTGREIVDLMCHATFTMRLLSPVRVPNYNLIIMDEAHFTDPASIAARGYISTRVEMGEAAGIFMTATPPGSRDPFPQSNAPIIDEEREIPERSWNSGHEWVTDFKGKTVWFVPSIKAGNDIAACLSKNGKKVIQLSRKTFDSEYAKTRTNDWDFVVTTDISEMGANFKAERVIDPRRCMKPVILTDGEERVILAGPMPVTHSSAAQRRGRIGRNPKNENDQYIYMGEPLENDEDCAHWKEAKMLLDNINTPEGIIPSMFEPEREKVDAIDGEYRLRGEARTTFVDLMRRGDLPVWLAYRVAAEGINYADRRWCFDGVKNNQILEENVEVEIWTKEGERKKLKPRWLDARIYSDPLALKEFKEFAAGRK
Method in brief: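 Recombinant DENV-2 NS2B-NS3 protease assayed like the ZIKV protease. Bz-Nle-Lys-Lys-Arg-AMC substrate, compound pre-incubated with enzyme 10 min, fluorescence monitored at Ex 360/Em 460 nm. IC50 from dose-response fit of triplicate samples at increasing concentrations.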

Genome polyprotein [2] = biological target: Genome polyprotein (West Nile virus, UniProt P06935); experiment: Inhibition of West Nile virus NS2B (49 to 96 residues)/NS3 (2 to 184 residues) protease expressed in Escherichia coli BL21 using Bz-Nle-Lys-Lys-Arg-AMC as substrate preincubated for 10 mins by fluorescence-based biochemical assay
Genome polyprotein (West Nile virus, UniProt P06935), sequence (P06935 1371-1501 limits assumed): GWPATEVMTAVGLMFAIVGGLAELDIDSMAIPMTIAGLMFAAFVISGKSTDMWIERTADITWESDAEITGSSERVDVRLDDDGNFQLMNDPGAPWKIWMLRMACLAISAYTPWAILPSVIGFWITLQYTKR
Genome polyprotein (West Nile virus, UniProt P06935), sequence (P06935 1502-2120 limits assumed): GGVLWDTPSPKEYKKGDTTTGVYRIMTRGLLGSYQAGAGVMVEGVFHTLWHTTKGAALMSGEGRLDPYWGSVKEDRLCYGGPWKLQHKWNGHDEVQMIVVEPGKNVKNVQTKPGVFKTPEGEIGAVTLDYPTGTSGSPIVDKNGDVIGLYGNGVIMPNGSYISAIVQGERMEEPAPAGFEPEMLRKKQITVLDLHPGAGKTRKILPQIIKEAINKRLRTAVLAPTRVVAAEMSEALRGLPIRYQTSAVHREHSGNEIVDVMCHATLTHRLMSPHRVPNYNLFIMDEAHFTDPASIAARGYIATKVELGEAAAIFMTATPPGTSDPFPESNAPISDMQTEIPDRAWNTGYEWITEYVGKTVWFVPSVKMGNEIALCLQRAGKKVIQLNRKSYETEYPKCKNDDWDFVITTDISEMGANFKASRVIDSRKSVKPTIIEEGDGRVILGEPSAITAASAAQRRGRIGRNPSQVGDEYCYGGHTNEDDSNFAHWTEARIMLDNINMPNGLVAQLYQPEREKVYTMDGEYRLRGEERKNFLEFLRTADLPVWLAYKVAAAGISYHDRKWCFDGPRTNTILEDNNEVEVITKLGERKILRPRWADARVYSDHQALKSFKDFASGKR
Method in brief: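 Recombinant WNV NS2B-NS3 protease, tested in the same way as the Zika protease assay. Compound was preincubated with enzyme for 10 min before Bz-Nle-Lys-Lys-Arg-AMC was added. Hydrolysis was followed as AMC fluorescence (Ex 360/Em 460 nm) read every 30 s. IC50 was derived by dose-response curve fitting.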

Zika virus = experiment: Antiviral activity against Zika virus infected in human U87 cells assessed as reduction in infectious virus in supernatant by measuring infection of Vero cells incubated with supernatant of viral infected U87 cells and measured following infection of supernatants with Vero cells for 7 days by MTT assay; format: functional; settings: U-87 MG, 168 h, time 7 day
Method in brief: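 U87 cells (2×10^4/well) in DMEM with 2% FBS, infected with ZIKV FLR strain (passage-3 stock) at MOI 0.01 for 1 h, then PBS-washed. Compound added in triplicate, 2 days at 37 °C. Half-log dilutions of supernatant put on Vero monolayers in quadruplicate for 7 days. CPE by microscopy then MTT. TCID50 from highest dilution infecting 2/4 wells. At least 2 independent experiments.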

U-87 MG = experiment: Cytotoxicity against human U87 cells assessed as inhibition of growth by MTT assay; format: cell-based; settings: u-87mg atcc

Row | SMILES | IC50 (Nonstructural protein 3) [µM] | also measured
1 | NCc1ccc(-c2ccc3c(C(=O)NCC4CCNCC4)c[nH]c3c2)cc1 | > 50 | –
2 | O=C(NCC1CCNCC1)c1c[nH]c2cc(-c3ccccc3F)ccc12 | > 50 | –
3 | O=C(NCC1CCNCC1)c1c[nH]c2nc(-c3ccc(C(F)(F)F)cc3)ccc12 | 18.1 | –
4 | O=C(NCC1CCNCC1)c1cc2cc(-c3ccncc3)ccc2[nH]1 | 37 | –
5 | N#Cc1ccc(-c2ccc3c(C(=O)NC4CCNCC4)coc3c2)cc1 | > 50 | –
6 | O=C(NCC1CCNCC1)c1cc2cc(-c3ccc(-c4ccsc4)cc3)ccc2[nH]1 | 1.1 | –
7 | CC(C)(C)c1ccc(-c2ccc3c(C(=O)NCC4CCNCC4)c[nH]c3c2)cc1 | 5 | IC50 (Genome polyprotein [1]): 30.4 µM; IC50 (Genome polyprotein [2]): 35.1 µM
8 | O=C(NCC1CCNCC1)c1c[nH]c2cc(-c3cn[nH]c3)ccc12 | 5.7 | IC50 (Genome polyprotein [1]): 48.3 µM; IC50 (Genome polyprotein [2]): 42 µM
9 | O=C(NCC1CCNCC1)c1cc2cc(-c3cccnc3)ccc2[nH]1 | > 50 | –
10 | N#Cc1ccc(-c2ccc3[nH]c(C(=O)NCC4CCNCC4)cc3c2)cc1 | 9.2 | –
11 | O=C(NCC1CCNCC1)c1c[nH]c2cc(-c3ccc(Cl)nc3)ccc12 | 42 | –
12 | COc1cc(-c2ccc3[nH]cc(C(=O)NC4CCNCC4)c3c2)cc(OC)c1OC | > 50 | –
13 | O=C(NCC1CCNCC1)c1c[nH]c2nc(-c3ccc(CN4CCOCC4)cc3)ccc12 | 0.6 | EC68 (Zika virus): > 10 µM; CC50 (U-87 MG): > 10 µM
14 | COc1cc(-c2ccc3c(C(=O)NCC4CCNCC4)c[nH]c3c2)cc(OC)c1OC | > 50 | –
15 | CC(C)(C)c1ccc(-c2ccc3c(c2)c(C(=O)NCC2CCNCC2)cn3CCCC2CCNCC2)cc1 | 14.6 | –
16 | O=C(NC1CCNCC1)c1cc2ccc(-c3ccncc3)cc2[nH]1 | 9.8 | –
17 | O=C(NCC1CCNCC1)c1cc2cc(-c3ccc(N4CCNCC4)cc3)ccc2[nH]1 | 8.8 | –

Row | SMILES | IC50 (Nonstructural protein 3) [µM] | also measured
18 | O=C(NCCC1CCNCC1)c1c[nH]c2cc(-c3ccncc3)ccc12 | 0.63 | EC68 (Zika virus): 10 µM; CC50 (U-87 MG): > 10 µM
19 | CC(C)(C)c1ccc(-c2ccc3c(ccn3Cc3ccc(-c4ccncc4)cc3)c2)cc1 | > 50 | –
20 | O=C(NCC1CCNCC1)c1cc2ccc(-c3ccc(F)cc3)cc2[nH]1 | 14.4 | –
21 | Cc1cc(C#N)ccc1-c1ccc2[nH]c(C(=O)NCC3CCNCC3)cc2c1 | 40.2 | IC50 (Genome polyprotein [1]): > 50 µM; IC50 (Genome polyprotein [2]): > 50 µM
22 | O=C(NC1CCNCC1)c1c[nH]c2cc(-c3ccncc3)ccc12 | 1 | EC68 (Zika virus): 10 µM; IC50 (Genome polyprotein [1]): 10 µM; CC50 (U-87 MG): > 10 µM; IC50 (Genome polyprotein [2]): 10.5 µM
23 | O=C(NCC1CCNCC1)c1c[nH]c2cc(-c3cccnc3)ccc12 | 1.1 | –
24 | O=C(NCC1CCNCC1)c1c[nH]c2cc(-c3ccoc3)c(-c3ccoc3)cc12 | 0.37 | EC68 (Zika virus): 3 µM; IC50 (Genome polyprotein [1]): 3.1 µM; CC50 (U-87 MG): > 10 µM; IC50 (Genome polyprotein [2]): 3.7 µM
25 | O=C(NCC1CCNCC1)c1cc2cc(-c3ccc(N4CCCC4)cc3)ccc2[nH]1 | 3.4 | –
26 | Cc1ccc(-c2ccc3c(C(=O)NCC4CCNCC4)c[nH]c3c2)cc1 | 48.9 | IC50 (Genome polyprotein [1]): > 50 µM; IC50 (Genome polyprotein [2]): > 50 µM
27 | CC(C)(C)c1ccc(-c2ccc3cc(C(=O)NCC4CCNCC4)[nH]c3c2)cc1 | – | IC50 (Genome polyprotein [1]): 15 µM; IC50 (Genome polyprotein [2]): 21.8 µM
28 | NCc1ccc(-c2ccc3[nH]c(C(=O)NCC4CCNCC4)cc3c2)cc1 | 9.5 | –
29 | O=C(NCC1CCNCC1)c1cc2ccc(-c3ccc(N4CCCCC4)cc3)cc2[nH]1 | 7.9 | –
30 | O=C(NCC1CCNCC1)c1cc2ccc(-c3ccc(N4CCNCC4)cc3)cc2[nH]1 | 5.6 | –
31 | O=Cc1cccc(-c2ccc3[nH]cc(C(=O)NCC4CCNCC4)c3c2)c1 | > 50 | –
32 | NCc1ccc(-c2ccc3cc(C(=O)NCC4CCNCC4)[nH]c3c2)cc1 | 3.2 | –
33 | O=C(NCC1CCNCC1)c1cc2ccc(-c3ccc(CCO)cc3)cc2[nH]1 | 45.6 | –
34 | O=C(NCC1CCNCC1)c1cc2ccc(-c3ccccc3)cc2[nH]1 | 9.4 | –
